Test results taken from ChEMBL document CHEMBL3861962 (Eur J Med Chem, 2016).

Experiments:
[1] = Retention time of the compound; assay type: physicochemical
Cytochrome P450 3A4 [2] = biological target: T1, Cytochrome P450 3A4 (Homo sapiens, UniProt P08684); assay: Drug level assessed as human recombinant CYP3A4-mediated compound formation treated with 4-(1,1,1,3,3,3-Hexafluoro-2-methoxypropan-2-yl)-N-(6-(2-hydroxyethoxy)-5-(2-methoxyphenoxy)-2,2'-bipyrimidin-4-yl)benzenesulfonamide at 5 uM in presence of NADPH after 30 mins by LC-MS/MS analysis; assay type: ADME; conditions: recombinant enzyme, 0.5 h
T1 sequence (P08684 whole entry): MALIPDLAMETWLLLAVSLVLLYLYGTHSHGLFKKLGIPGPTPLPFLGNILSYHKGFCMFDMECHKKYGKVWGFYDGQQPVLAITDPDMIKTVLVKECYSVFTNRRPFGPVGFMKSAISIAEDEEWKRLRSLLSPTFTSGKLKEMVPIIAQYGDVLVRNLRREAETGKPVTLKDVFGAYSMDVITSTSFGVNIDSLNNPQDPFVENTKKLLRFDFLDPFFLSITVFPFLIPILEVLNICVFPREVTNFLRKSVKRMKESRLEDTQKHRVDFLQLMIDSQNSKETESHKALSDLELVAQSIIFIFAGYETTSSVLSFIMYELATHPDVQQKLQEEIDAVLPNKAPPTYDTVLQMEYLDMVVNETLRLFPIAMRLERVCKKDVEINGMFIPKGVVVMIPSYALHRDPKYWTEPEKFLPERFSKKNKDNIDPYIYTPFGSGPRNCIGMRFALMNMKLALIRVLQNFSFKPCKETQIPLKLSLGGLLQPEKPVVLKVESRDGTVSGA
Summary of the method: (§1)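 Substrate at 5 μM final in 100 mM potassium phosphate, pH 7.4, incubated with human liver microsomes or baculovirus-expressed recombinant CYP3A4, 2D6 or 2C9. Reaction started with 1 mM NADPH and run 0, 15 and 30 min at 37 °C. Stopped with ice-cold acetonitrile containing labetalol internal standard, then centrifuged. Supernatant analysed by LC-MS/MS on a C18 column at 40 °C. Blank was enzyme without substrate.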

[3] = Drug level in human liver microsomes treated with 4-(1,1,1,3,3,3-Hexafluoro-2-methoxypropan-2-yl)-N-(6-(2-hydroxyethoxy)-5-(2-methoxyphenoxy)-2,2'-bipyrimidin-4-yl)benzenesulfonamide at 5 uM in presence of NADPH after 30 mins by LC-MS/MS analysis; assay type: ADME; conditions: 0.5 h; summary of the method: as §1
[4] = Drug level in human liver microsomes treated with bosentan at 5 uM in presence of NADPH after 30 mins by LC-MS/MS analysis; assay type: ADME; conditions: 0.5 h; summary of the method: as §1
Cytochrome P450 3A4 [5] = biological target: T1, Cytochrome P450 3A4; assay: Drug level assessed as human recombinant CYP3A4-mediated compound formation treated with bosentan at 5 uM in presence of NADPH after 30 mins by LC-MS/MS analysis; assay type: ADME; conditions: recombinant enzyme, 0.5 h; summary of the method: as §1
Cytochrome P450 3A4 [6] = biological target: T1, Cytochrome P450 3A4; assay: Drug level assessed as human recombinant CYP3A4-mediated compound formation treated with 4-(1,1,1,3,3,3-Hexafluoro-2-hydroxypropan-2-yl)-N-(6-(2-hydroxyethoxy)-5-(2-methoxyphenoxy)-2,2'-bipyrimidin-4-yl)benzenesulfonamide at 5 uM in presence of NADPH after 30 mins by LC-MS/MS analysis; assay type: ADME; conditions: recombinant enzyme, 0.5 h; summary of the method: as §1
[7] = Drug level in human liver microsomes treated with 4-(1,1,1,3,3,3-Hexafluoro-2-hydroxypropan-2-yl)-N-(6-(2-hydroxyethoxy)-5-(2-methoxyphenoxy)-2,2'-bipyrimidin-4-yl)benzenesulfonamide at 5 uM in presence of NADPH after 30 mins by LC-MS/MS analysis; assay type: ADME; conditions: 0.5 h; summary of the method: as §1
[8] = Metabolic stability in human liver microsomes assessed as parent compound remaining at 5 uM in presence of NADPH after 30 mins by LC-MS/MS analysis; assay type: ADME; conditions: read-out: Stability
Summary of the method: (§2)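 Pooled human liver microsomes in 100 mM potassium phosphate, pH 7.4, with test compound at 5 μM final. Reaction started with 1 mM NADPH (final) and run at 37 °C in a shaking water bath for 0, 15 and 30 min. Stopped with an equal volume of ice-cold acetonitrile containing 0.6 μM labetalol as internal standard. Protein was spun out and the supernatant analysed by LC-MS/MS. Blank had no compound.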

Cytochrome P450 3A4 [9] = biological target: T1, Cytochrome P450 3A4; assay: Drug metabolism assessed as human recombinant CYP3A4-mediated formation of N-(6-ethoxy-5-(2-methoxyphenoxy)-2,2'-bipyrimidin-4-yl)-4-(1-hydroxy-2-methylpropan-2-yl)benzenesulfonamide at 5 uM in presence of NADPH after 30 mins by LC-MS/MS analysissss; assay type: ADME; conditions: recombinant enzyme, 0.5 h; summary of the method: as §1
[10] = Drug metabolism in human liver microsomes assessed as formation of N-(6-ethoxy-5-(2-methoxyphenoxy)-2,2'-bipyrimidin-4-yl)-4-(1-hydroxy-2-methylpropan-2-yl)benzenesulfonamide at 5 uM in presence of NADPH after 30 mins by LC-MS/MS analysissss; assay type: ADME; conditions: 0.5 h; summary of the method: as §2
Cytochrome P450 2C9 [11] = biological target: T2, Cytochrome P450 2C9 (Homo sapiens, UniProt P11712); assay: Drug metabolism assessed as human recombinant CYP2C9-mediated metabolite formation by measuring parent compound remaining at 5 uM in presence of NADPH after 30 mins by LC-MS/MS analysis; assay type: ADME; conditions: recombinant enzyme, 0.5 h; summary of the method: as §1
T2 sequence (P11712 whole entry): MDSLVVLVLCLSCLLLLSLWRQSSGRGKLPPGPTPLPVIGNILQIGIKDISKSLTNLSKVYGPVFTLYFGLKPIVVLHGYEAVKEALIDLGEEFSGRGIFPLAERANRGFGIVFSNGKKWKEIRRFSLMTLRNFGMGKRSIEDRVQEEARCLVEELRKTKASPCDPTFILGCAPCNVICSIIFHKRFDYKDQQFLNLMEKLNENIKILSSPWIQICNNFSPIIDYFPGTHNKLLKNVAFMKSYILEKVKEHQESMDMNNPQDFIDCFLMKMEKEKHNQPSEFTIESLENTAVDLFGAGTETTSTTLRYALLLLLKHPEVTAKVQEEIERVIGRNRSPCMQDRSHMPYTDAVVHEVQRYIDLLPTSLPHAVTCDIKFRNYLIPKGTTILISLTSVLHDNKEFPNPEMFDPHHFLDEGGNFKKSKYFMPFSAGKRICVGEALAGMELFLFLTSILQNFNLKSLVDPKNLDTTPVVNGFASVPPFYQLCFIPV

Cytochrome P450 2C9 [12] = biological target: T2, Cytochrome P450 2C9; assay: Drug metabolism assessed as human recombinant CYP2C9-mediated formation of N-(6-ethoxy-5-(2-methoxyphenoxy)-2,2'-bipyrimidin-4-yl)-4-(1-hydroxy-2-methylpropan-2-yl)benzenesulfonamide at 5 uM in presence of NADPH after 30 mins by LC-MS/MS analysissss; assay type: ADME; conditions: recombinant enzyme, 0.5 h; summary of the method: as §1
Cytochrome P450 3A4 [13] = biological target: T1, Cytochrome P450 3A4; assay: Drug metabolism assessed as human recombinant CYP3A4-mediated metabolite formation by measuring parent compound remaining at 5 uM in presence of NADPH after 30 mins by LC-MS/MS analysis; assay type: ADME; conditions: recombinant enzyme, 0.5 h; summary of the method: as §1
Cytochrome P450 2D6 = Cytochrome P450 2D6 (Homo sapiens, UniProt P10635); assay: Drug metabolism assessed as human recombinant CYP2D6-mediated metabolite formation by measuring parent compound remaining at 5 uM in presence of NADPH after 30 mins by LC-MS/MS analysis; assay type: ADME; conditions: recombinant enzyme, 0.5 h; summary of the method: as §1
Cytochrome P450 2D6, sequence (P10635 whole entry): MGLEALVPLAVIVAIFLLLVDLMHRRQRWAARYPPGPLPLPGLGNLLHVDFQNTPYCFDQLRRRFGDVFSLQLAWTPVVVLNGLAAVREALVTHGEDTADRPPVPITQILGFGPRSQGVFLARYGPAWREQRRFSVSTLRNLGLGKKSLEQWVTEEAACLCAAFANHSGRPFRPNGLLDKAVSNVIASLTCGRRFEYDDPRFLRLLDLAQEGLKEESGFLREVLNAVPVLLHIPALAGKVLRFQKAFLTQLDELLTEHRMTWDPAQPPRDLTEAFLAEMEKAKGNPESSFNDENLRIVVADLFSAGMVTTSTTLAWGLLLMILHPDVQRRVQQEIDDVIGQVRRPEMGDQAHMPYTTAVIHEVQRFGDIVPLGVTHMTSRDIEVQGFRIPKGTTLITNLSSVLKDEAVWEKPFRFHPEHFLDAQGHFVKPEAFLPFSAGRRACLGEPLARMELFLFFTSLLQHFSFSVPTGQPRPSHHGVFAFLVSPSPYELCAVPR

For COC(c1ccc(S(=O)(=O)Nc2nc(-c3ncccn3)nc(OCCO)c2Oc2ccccc2O)cc1)(C(F)(F)F)C(F)(F)F, the Retention_time [1] was 5.14 min, the Drug metabolism (Cytochrome P450 3A4 [2]) was “Metabolite_Detected” and the Drug metabolism [3] was “Metabolite_Detected”.

For CC(C)(C)c1ccc(S(=O)(=O)Nc2nc(-c3ncccn3)nc(OCCO)c2Oc2ccccc2O)cc1, the Retention_time [1] was 4.73 min, the Drug metabolism [4] was “Metabolite_Detected” and the Drug metabolism (Cytochrome P450 3A4 [5]) was “Metabolite_Detected”.

In the case of O=S(=O)(Nc1nc(-c2ncccn2)nc(OCCO)c1Oc1ccccc1O)c1ccc(C(O)(C(F)(F)F)C(F)(F)F)cc1, the Retention_time [1] is reported as 4.39 min, the Drug metabolism (Cytochrome P450 3A4 [6]) is reported as “Metabolite_Detected” and the Drug metabolism [7] is reported as “Metabolite_Detected”.

For CCOc1nc(-c2ncccn2)nc(NS(=O)(=O)c2ccc(C(C)(C)C)cc2)c1Oc1ccccc1OC, the Retention_time [1] was 5.96 min, the remaining at 0.5 h, 5 µM [8] was 68.5% and the Drug metabolism (Cytochrome P450 3A4 [9]) was “Metabolite_Detected”. For the same compound, the Drug metabolism [10] was “Metabolite_Detected”, the Stability (Cytochrome P450 2C9 [11]) was 99% and the Drug metabolism (Cytochrome P450 2C9 [12]) was “Metabolite_Detected”. For the same compound, the Stability (Cytochrome P450 3A4 [13]) was 15% and the Stability (Cytochrome P450 2D6) was > 99%.
